ROMK primary = human ROMK K+ channel modulation, primary screen | 130,000 tested, 2% active | Tet-inducible ROMK, thallium flux fluorescence; actives lie on both sides | P48048 | B-score at 10 µM;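 active means signal ratio slope over the read window, or its plate-corrected B-score, at least 3 SD from the plate mean, either direction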;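 further: B-score of the F/F0 ratio slope over 7 to 12 s after thallium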
MDM2 E3 inh = blocks human Mdm2 ubiquitin ligase activity. Q00987. cell-based MDM2 ubiquitination luciferase reporter, 2 h; 0 = plate control, 100 = twice control, blank-subtracted. signal enhancement, % at 5 µM. 210,000 tested, 0.11% active. AID 1230;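 active means signal enhancement of 30% or more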;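 further: luminescence tracks abundance of the self-degrading MDM2-luciferase fusion protein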
Target sequence (Q00987 whole entry, looked up, the tested form may be a part): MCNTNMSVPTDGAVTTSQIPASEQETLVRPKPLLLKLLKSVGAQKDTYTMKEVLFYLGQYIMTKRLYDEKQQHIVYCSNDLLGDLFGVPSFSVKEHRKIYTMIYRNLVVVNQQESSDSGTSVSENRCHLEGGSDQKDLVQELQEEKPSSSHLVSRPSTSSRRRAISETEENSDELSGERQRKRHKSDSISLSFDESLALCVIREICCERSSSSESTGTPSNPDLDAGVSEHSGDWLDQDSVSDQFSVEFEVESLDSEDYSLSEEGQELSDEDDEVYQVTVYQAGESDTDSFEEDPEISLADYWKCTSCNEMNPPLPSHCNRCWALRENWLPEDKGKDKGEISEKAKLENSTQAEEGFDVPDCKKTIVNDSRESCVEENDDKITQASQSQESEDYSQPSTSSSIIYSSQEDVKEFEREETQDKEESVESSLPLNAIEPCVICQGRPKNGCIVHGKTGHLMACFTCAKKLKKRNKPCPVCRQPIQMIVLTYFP
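Test system: stable mammalian line carrying autodegrading MDM2–luciferase fusion reporter; quantity: 2000 cells in each well; times: 4 h cell settling then 2 h compound exposure, 37 °C; detection: luminescence with SteadyLite reagent, 15 min at room temperature; evaluation: percent signal gain over controls, blank-subtracted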
DTT redox prof = compounds producing H2O2 with reducing agent – biochemical, NIH compound library profiling, artefact control for MLSCN library redox annotation, primary screen; DTT-dependent redox cycling H2O2, phenol red/HRP absorbance; 100% = 100 µM peroxide control, 0% = buffer; activation, % at 10 µM; 200,000 tested, 0.03% active;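 active means activation of at least 50% relative to the plate's high and low controls in the primary single-dose screen; inactive means activation below 50%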;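 further: compound incubated with DTT at 0.8 mM final as the reducing agent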
Cl transport mod = modulates chloride dependent transport by human KCC2; Q9H2X9; KCC2 cells, thallium flux FluoZin-2 fluorescence; B-score of Tl+ flux slope (higher = more flux/activation; lower = inhibition) at 10 µM; 190,000 tested, 2.2% active; AID 1456;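 active means thallium flux slope and its plate-corrected score both differing from the plate sample mean at a set confidence after two filtering rounds, in either direction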;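 further: slope of fluorescence scaled to starting intensity during 10 to 20 s after thallium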
PKD1 kinase inh = PKD1 (human) kinase inhibition; 200,000 tested, 0.056% active; AID 797; inhibition, % (concentration not given with the values); PKD1 kinase fluorescence polarization assay; in the data active means inhibition above about 50%
p97 ATPase inh = blocks human p97 ATPase activity. P55072. recombinant p97 ATPase, Kinase-Glo ATP luminescence, 3 h. inhibition, % at 8 µM. 220,000 tested, 0.42% active. AID 1481; in the data active means inhibition above about 15%
KCC2 sec1 = KCC2 (human) modulation, secondary assay. shares compounds with Cl transport mod. HEK293-KCC2, thallium flux, FluoZin2 fluorescence; stronger effect = higher value. normalised thallium flux (F/F0 slope) at 10 µM. 3,700 tested, 15% active. AID 1713;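 active means thallium flux slope above the same plate's solvent-only control mean plus 3 SD; inconclusive means the two replicate wells disagree; inactive means no significant difference from solvent-only control wells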
KCC2 bumet counter = bumetanide-insensitive thallium flux in KCC2 cells with ouabain, counter-screen | shares compounds with Cl transport mod | HEK293-KCC2 + bumetanide/ouabain, thallium flux FluoZin2; stronger effect = higher value | normalized thallium flux at 10 µM | 3,700 tested, 49% active;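 active means thallium entry rate above the same plate's blocked-transporter control wells by more than 3 SD; inconclusive means the two repeat wells disagree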;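 further: raw slope of fluorescence over initial fluorescence between 10 and 20 s after thallium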
KCC2 sec2 = KCC2 (human) modulation, second secondary assay | 3,700 tested, 23% active | shares compounds with Cl transport mod | HEK293-KCC2, thallium flux FluoZin2 fluorescence; actives lie on both sides; F/F0 rise rate, 10–20 s post-thallium | AID 1715 | normalized thallium flux at 10 µM;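 active means thallium flux slope more than 3 SD above or below the plate's solvent-only control mean, mostly below; inconclusive means the two repeat wells disagreed; inactive means no significant shift from solvent-only controls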
HEK293 Tl flux = parental HEK flux effect, counter-screen. shares compounds with Cl transport mod. HEK293 parental cells, thallium flux FluoZin2, ouabain; baseline-ratio fluorescence slope, 10–20 s after thallium. thallium flux rate (normalised fluorescence) at 10 µM. 3,700 tested, 46% active;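 active means thallium flux rate significantly above the same plate's solvent-only control wells, beyond their mean plus 3 SD; inconclusive means the two replicate wells gave conflicting results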
KCC2 retest ouab = KCC2 (human) modulation, ouabain retest; shares compounds with Cl transport mod; HEK293-KCC2, thallium flux FluoZin2 fluorescence; bidirectional: low = inhibitor, high = activator; raw Tl+ flux slope (below DMSO = inhibition, above = activation) at 10 µM; 3,700 tested, 48% active;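 active means thallium flux slope beyond 3 SD from same-plate DMSO control mean in most replicates, usually higher, sometimes lower; inconclusive means repeat tests gave conflicting results; inactive means no significant difference from controls in most replicates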;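 further: slope of initial-normalized fluorescence between seconds 10 and 20 after thallium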
HEK counter2 = parental HEK flux effect, counter-screen 2; shares compounds with Cl transport mod; HEK293 parental, thallium flux FluoZin-2 fluorescence slope; thallium flux slope at 10 µM; 3,700 tested, 33% active; AID 1718;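 active means thallium flux slope above the same plate's solvent-control mean plus 3 SD in both duplicate wells; inconclusive means duplicate wells that disagreed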;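 further: run without ouabain in cells lacking the KCC2 cotransporter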
Numbers stand for hits; i = inactive; ? = inconclusive; nt = no result given. Most compounds without a hit are left out; they make up all but 3.4% or so of the library.

SMILES	ROMK primary	MDM2 E3 inh	DTT redox prof	Cl transport mod	PKD1 kinase inh	p97 ATPase inh	KCC2 sec1	KCC2 bumet counter	KCC2 sec2	HEK293 Tl flux	KCC2 retest ouab	HEK counter2
O=C(N=Nc1ccc(NOC(=O)c2ccccc2Br)cc1)c1ccccc1O	i	i	i	4.19	i	i	i	0.0209	i	0.0131	?	i
CCCC(=O)Nc1ccc(Cl)c(NC(=O)c2ccco2)c1	nt	i	i	i	i	i	nt	nt	nt	nt	nt	nt
O=C(COc1ccc(Cl)cc1)Nc1nnc(-c2ccc3c(c2)CCCC3)o1	nt	i	i	6.2	i	i	?	0.021	i	?	0.032	?
O=C(Nc1nc(-c2ccccc2)cs1)c1ccccc1NS(=O)(=O)c1ccc(F)cc1	i	i	i	-6.5	i	i	i	?	0.017	?	0.0096	i
CCN(CC)CCNC(=O)CCn1c(=S)[nH]c2cc3c(cc2c1=O)OCO3	nt	i	i	i	i	i	nt	nt	nt	nt	nt	nt
CC(CCc1ccccc1)NC(=O)C1CCCN(c2nnc(-n3cccc3)s2)C1 (centres undefined)	nt	i	i	-4.37	i	i	i	i	i	i	0.0148	i
CCOC(=O)Cn1c(N2CCOCC2)nc2c1c(=O)[nH]c(=O)n2C	nt	i	i	i	i	i	nt	nt	nt	nt	nt	nt
CCCCc1c(C)nc2ccc(C)cc2c1SCCC(=O)O	i	i	i	-3.8	i	i	i	?	0.023	i	0.015	i
O=C(Cc1ccc(-n2cccc2)cc1)NC1CCCCCC1	nt	i	i	-4.2	i	i	i	i	?	i	i	i
COc1ccccc1C(=O)NC(=S)N1CCc2ccccc21	i	nt	i	6.5	i	i	i	0.019	i	0.0085	?	i
Cc1ccccc1OCCSc1nnc(C)n1-c1ccccc1	i	i	i	i	i	i	nt	nt	nt	nt	nt	nt
Cc1ccc(/C=N/NC(=O)CN2C(=O)CSc3ccccc32)o1	i	i	nt	i	nt	i	nt	nt	nt	nt	nt	nt
COc1ccc(C(=O)NC(=S)N2CCCc3ccccc32)cc1OC	i	i	i	5.3	i	i	i	0.023	i	0.012	?	0.012
Cn1c(-c2ccc3c(c2)OCO3)cnc1NC(=O)CCC(=O)NCCc1ccccc1	nt	i	i	-3.66	i	i	i	i	i	i	i	?
CC(c1ccon1)N(C)C(=O)c1ccc(OC2CCN(C(=O)C3CC3)CC2)cc1 (centres undefined)	i	i	i	i	i	i	nt	nt	nt	nt	nt	nt
CC(C(=O)N1c2ccccc2CCc2ccccc21)n1nnc(-c2ccc(N(C)C)cc2)n1 (centres undefined)	nt	nt	i	nt	i	i	nt	nt	nt	nt	nt	nt
Cc1sc2ncnc(SCC(=O)NC(=O)c3cccn3C)c2c1C	i	i	i	59	i	i	0.0389	0.125	0.0453	0.0715	0.0721	0.0294
COc1ccccc1NC(=O)c1ccccc1NS(=O)(=O)c1cccs1	i	i	i	i	i	i	nt	nt	nt	nt	nt	nt
CCS(=O)(=O)Nc1c(C(=O)OC)[nH]c2ccccc12	nt	i	i	i	i	i	nt	nt	nt	nt	nt	nt
COc1ccc(C(=O)COc2ccc(F)cc2)c(O)c1	nt	nt	nt	i	nt	i	nt	nt	nt	nt	nt	nt

Screening results: PubChem BioAssay, several laboratories
